Bioassay records: PubChem, several laboratories
Rows were chosen to be rich in hits. Some 3.7% of all compounds tested hit in one or more screens of this group.
Dynein cargo inh: inhibitors of GR-EGFP nuclear translocation, primary screen, dynein cargo transport inhibitor project, imaging, high-content, 3617.4 mouse cells; z-score, hits read low; test concentration mostly 20 µM; stimulated with dexamethasone, 1 µM; hits give low values; AID 1381, 2008; 220,000 tested, 0.47% active;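 active means plate z-score of nuclear minus cytoplasmic receptor signal below a set negative limit, without overly bright fluorescence or cell loss, cut at about -3.5 in these data, passing the limit was not always enough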;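 further: z-score of nuclear minus cytoplasmic ring GR-EGFP intensity difference per well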
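Also added: dexamethasone, 1.0 µM final. Medium: tet-free, stripped-serum medium. Detection: fixed, Hoechst-stained cells imaged at 10x for EGFP. Read-out: nuclear-to-cytoplasmic GR-EGFP distribution per well. Times: induction 48 h, compound 1 h, agonist 30 min.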
B2AR ag: beta2AR agonists driving receptor internalization, primary screen, cell-based, FAP fluorogen, flow cytometry; 340,000 tested, 0.43% active; response, % (concentration not given with the values); Am2.2-beta2AR cells;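 active means response above a set limit, near 3 SD of response in nonfluorescent compounds, cut at about 42% in these data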
UPR XBP1 act: activators of adaptive XBP1 UPR arm, primary screen, cell-based, CHO-XBP1 luciferase reporter, luminescence, uHTS. IRE1-XBP1 UPR activation; percent of tunicamycin response, DMSO as zero. activation, % at 20 µM. 330,000 tested, 0.33% active;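 active means versus positive control, 20 µM dose yields 30% or more activation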
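Material: CHO-XBP1 cells stably carrying IRE1-XBP1-driven luciferase reporter | Medium: F12 with 10% serum | Compound dosing: 20 µM single concentration, DMSO 1% | Incubation: Overnight seeding at 37 °C, 6 h compound treatment at 37 °C | Detection: Steady-Glo luminescence read | Read-out basis: % activation of reporter signal versus tunicamycin and DMSO controls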
Mdm2 MdmX PPI: inhibitors of human Mdm2-MdmX association, primary screen, cell-based, luminescence, split luciferase, SaOS-2, uHTS | Protein Mdm4 (Homo sapiens) + E3 ubiquitin-protein ligase Mdm2 (Homo sapiens), … | SaOS-2 split-luciferase Mdm2/MdmX complementation | inhibition, % at 8 µM | 330,000 tested, 3% active | AID 485346, 2010;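 active means inhibition of at least 50% at 8 µM in the primary screen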
MDM2 E3 inh: MDM2-luciferase reporter signal enhancers, primary screen, MDM2 E3 ligase inhibitor project, cell-based, luminescence, 1536-well | E3 ubiquitin-protein ligase Mdm2 (Homo sapiens), Q00987 | cell-based MDM2 ubiquitination luciferase reporter, 2 h; 0 = plate control, 100 = twice control, blank-subtracted | signal enhancement, % at 5 µM | 210,000 tested, 0.11% active | AID 1230, 2008;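 active means signal enhancement of 30% or more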;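 further: luminescence tracks abundance of the self-degrading MDM2-luciferase fusion protein; higher signal means inhibition of MDM2 E3 ligase activity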
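Assay system: stable mammalian line carrying autodegrading MDM2–luciferase fusion reporter; Input: 2000 cells in each well; Compound dosing: single-point 5 µM; Schedule: 2 h compound exposure at 37 °C; Signal: SteadyLite luciferase luminescence after 15 min room-temperature reagent incubation; Evaluation: % luminescence enhancement versus blank-corrected plate control mean; Benchmarks: plate controls and plate blanks.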
UPR CHOP act: activators of apoptotic CHOP UPR arm, primary screen, cell-based, CHO-CHOP luciferase reporter, luminescence, uHTS; UPR activation; percent of tunicamycin response over DMSO baseline; activation, % at 10 µM; 330,000 tested, 0.34% active; AID 449763, 2010;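 active means at 10 µM dose, activation of 40% or more, normalized to positive control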
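Assay system: CHO cells with stable CHOP pathway luciferase reporter; Buffer or medium: F12 plus 10% serum; Times: 16-18 h cell attachment, then 6 h compound exposure, 37 °C; Signal: luciferase luminescence; Read-out basis: percent activation relative to tunicamycin control; Control set: tunicamycin high control, DMSO low control.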
Mdm2-MdmX conf: Mdm2-MdmX complex disruptors, retested hits, confirmation, luminescence, single concentration. shares compounds with Mdm2 MdmX PPI. Mdm2-MdmX binding, luminescent assay. inhibition, % at 8 µM. 10,000 tested, 55% active. AID 489028, 2010; in the data active means inhibition above about 40%
Full FLuc ctr: full-length luciferase signal inhibition, confirmation, counter-screen for Mdm2/MdmX interaction inhibitor project, cell-based, single concentration, SaOS-2 | shares compounds with Mdm2 MdmX PPI | 6,200 tested, 77% active | inhibition, % at 8 µM | SaOS-2 full-length luciferase counterscreen, luminescence;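 active means mean inhibition at 8 µM reaching about 37%, which flags the compound as non-specific, limit read from the data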;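 further: p53-null SaOS-2 cells with luciferase driven by a doxycycline-inducible promoter; compound on cells about two nights before reading with doxycycline added after day one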
A number is an active result; – = inactive; · = no result given.

SMILES | Dynein cargo inh | B2AR ag | UPR XBP1 act | Mdm2 MdmX PPI | MDM2 E3 inh | UPR CHOP act | Mdm2-MdmX conf | Full FLuc ctr
CC(C)c1ccc(NC(=O)COC(=O)c2nn(C)c(=O)c3ccccc23)cc1 | · | – | – | – | · | – | · | ·
Cc1ccc(S(=O)(=O)CCc2nnc(NC(=O)CCl)s2)cc1C | – | – | – | 74.8 | – | – | – | ·
CCCC(=O)NC(c1ccc(N(C)C)cc1)c1c(O)ccc2ccccc12 (centres undefined) | – | – | – | – | – | – | · | ·
Cc1nc(SCC(=O)Nc2c(C)n(C)n(-c3ccccc3)c2=O)c2cnn(-c3ccccc3)c2n1 | · | – | · | · | · | · | · | ·
COc1cccc(CCc2nnc(N)s2)c1 | · | – | – | – | · | – | · | ·
Cc1cc(Cl)ccc1OCC(=O)Nc1cccc(S(=O)(=O)N2CCCC2)c1 | · | – | – | – | · | – | · | ·
O=C(Nc1nc2cc3c(cc2s1)OCCO3)c1ccco1 | · | – | – | 70.7 | · | – | 68.3 | 74.2
CCn1c2ccccc2c2cc(NS(=O)(=O)c3ccccc3C)ccc21 | – | – | – | 63 | – | – | 47 | 67
Cc1nc(-c2cccnc2)sc1C(=O)Nc1ccc(Cl)cc1 | – | – | – | – | – | – | · | ·
CCOc1ccccc1-c1nc(-c2ccc(NC(=O)Cc3ccc(OC)cc3)cc2)no1 | – | – | – | 57.2 | – | – | – | ·
Cc1nc2c(-c3ccc(Cl)cc3)c(C)[nH]n2c(=O)c1Cc1ccccc1 | – | – | – | 52.5 | – | – | 60.5 | 54.9
CCn1cc(/C=C2\SC(=O)N(CC(=O)Nc3ccc4c(c3)OCO4)C2=O)c2ccccc21 | – | – | – | 68 | – | – | 47 | 91
O=C(N/N=C/c1cccc([N+](=O)[O-])c1)c1cc(-c2ccc3c(c2)OCO3)n[nH]1 | – | – | – | 52.4 | – | – | – | ·
O=C(Nc1ccc(NC(=O)c2cccs2)cc1)c1cccs1 | · | – | – | – | · | – | · | ·
COc1ccc(C(=O)N/N=C/c2sc3ccccc3c2O)cc1 | – | – | · | · | – | · | · | ·
N/C(Cc1ccc(Cl)cc1)=N\OC(=O)c1cccc2ccccc12 | – | – | – | 98.7 | – | – | 76.4 | 38.8
COc1ccccc1CNCC(O)(c1ccc(Cl)cc1)c1ccc(Cl)cc1 | – | – | – | 54 | – | – | – | ·
CC1=C(C(=O)OC2CCCCC2)C(c2ccc(F)cc2)NC(=O)N1 (centres undefined) | · | – | – | – | · | – | · | ·
COc1ccc(OCC(=O)N(C)Cc2ccccc2)cc1 | – | – | – | – | – | – | · | ·
Cc1ccc(S(=O)(=O)N2CCN(c3ccccc3)CC2)c(C)c1 | · | – | – | – | · | – | · | ·
O=C(NCc1cccs1)C(=O)NCC1OCCCN1S(=O)(=O)c1cc(F)ccc1F (centres undefined) | · | – | – | – | · | – | · | ·
O=C(CSc1ccc(-c2ccc3c(c2)OCO3)nn1)Nc1nccs1 | – | – | – | 89 | – | – | – | ·
Cc1cc(=O)oc2cc(Oc3ncccc3[N+](=O)[O-])ccc12 | – | – | – | – | – | – | · | ·
Cc1cc(C)c(OCCNCc2ccccc2)c(C)c1 | · | – | – | – | · | – | · | ·
